Laboratory results published in ChEMBL document CHEMBL3286368, “Delayed and Prolonged Histone Hyperacetylation with a Selective HDAC1/HDAC2 Inhibitor” (ACS Med Chem Lett, 2014).

Legend:
Mus musculus [1] = experiment: Inhibition of HDAC in CD1 nu/nu mouse tumor xenografted with human HCT116 cells assessed as plasma drug level causing increase in H2BK5 acetylation at 67 mg/kg, po tid after 48 hrs by ELISA; assay type: functional, HCT-116
in vivo [2] = settings: CD1 nu/nu, mouse, po, 525 mg/kg
[3] = Oral bioavailability in beagle dog at 1 mg/kg; assay type: ADME, organism-based, Canis lupus familiaris; settings: in vivo
[4] = Cmax in CD1 nu/nu mouse xenografted with human HCT116 cells at 200 mg/kg, po qd for 3 weeks; assay type: ADME, organism-based, HCT-116; set-up: dose 200 mg/kg, route oral; settings: in vivo
Outline: (§1)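 HCT116 cells (5 × 10^6 per mouse) injected subcutaneously into the right flank of CD1 nu/nu mice. Once tumors reached ~325 mm3, mice were randomized into groups of 12 and dosed orally for 21 days, once daily (qd) or biweekly (biw). Vehicle was 40% v/v PEG-400 plus 25% w/v HPβCD at 20 μL/g.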

[5] = Cmax in CD1 nu/nu mouse xenografted with human HCT116 cells at 875 mg/kg, po administered biweekly for 3 weeks; assay type: ADME, organism-based, HCT-116; set-up: dose 875 mg/kg, route oral; settings: in vivo; outline: as §1
Mus musculus [6] = experiment: Inhibition of HDAC in CD1 nu/nu mouse tumor xenografted with human HCT116 cells assessed as plasma drug level causing increase in H2BK5 acetylation at 100 mg/kg, po bid after 4 hrs by ELISA; assay type: functional, HCT-116
[7] = Cmax in CD1 nu/nu mouse xenografted with human HCT116 cells at 150 mg/kg, po qd for 3 weeks; assay type: ADME, organism-based, HCT-116; set-up: dose 150 mg/kg, route oral; settings: in vivo; outline: as §1
Mus musculus [8] = experiment: Inhibition of HDAC in CD1 nu/nu mouse tumor xenografted with human HCT116 cells assessed as plasma drug level causing increase in H2BK5 acetylation at 100 mg/kg, po bid after 8 hrs by ELISA; assay type: functional, HCT-116
[9] = Plasma protein binding in beagle dog at 2 uM; assay type: ADME, cell-free, Canis lupus familiaris; settings: read-out: PPB (converted)
Outline: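 Plasma protein binding measured in mouse, rat, dog and monkey plasma at 2 μM compound.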

[10] = Volume of distribution at steady state in rhesus monkey at 0.5 mg/kg, iv; assay type: ADME, organism-based, Macaca mulatta; set-up: dose 0.5 mg/kg, route intravenous; settings: in vivo, read-out: Vdss
Outline: (§2)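 Intravenous dosing at 5 (mouse), 2 (rat), 0.5 (dog) and 0.5 (monkey) mg/kg. Plasma clearance, steady-state volume of distribution and half-life derived from the plasma profile.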

[11] = Half life in CD-1 mouse at 5 mg/kg, iv; assay type: ADME, organism-based; set-up: dose 5 mg/kg, route intravenous; settings: in vivo; outline: as §2
Mus musculus [12] = experiment: Inhibition of HDAC in CD1 nu/nu mouse tumor xenografted with human HCT116 cells assessed as plasma drug level causing increase in H2BK5 acetylation at 200 mg/kg, po qd after 1 hr by ELISA; assay type: functional, HCT-116
Mus musculus [13] = experiment: Dose normalized AUC in CD-1 mouse at 10 mg/kg, po; assay type: ADME, organism-based; set-up: dose 10 mg/kg, route oral; settings: in vivo
HCT-116 = experiment: cells; assay type: functional, Homo sapiens
[14] = Drug metabolism in rat hepatocytes; assay type: ADME, cell-based, Hepatocyte
[15] = AUC (0 to 24 hrs) in CD1 nu/nu mouse xenografted with human HCT116 cells at 50 mg/kg, po qd for 3 weeks; assay type: ADME, organism-based, HCT-116; set-up: time < 24 hr, dose 50 mg/kg, route oral; settings: in vivo
Outline: (§3)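 HCT116 cells (5 × 10^6/mouse) injected sc into right flank of CD1 nu/nu mice; at ~325 mm3 tumors, randomized into groups of 12. Oral dosing 21 days, once daily or biweekly, in 40% v/v PEG-400 and 25% w/v HPβCD at 20 μL/g. […] Tumor size by caliper.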

Mus musculus [16] = experiment: Unbound Cmin in 3 week po dosed CD1 nu/nu mouse xenografted with human HCT116 cells after 24 hrs; assay type: ADME, organism-based, HCT-116; settings: in vivo
Mus musculus [17] = experiment: Inhibition of HDAC in CD1 nu/nu mouse tumor xenografted with human HCT116 cells assessed as plasma drug level causing increase in H2BK5 acetylation at 67 mg/kg, po tid after 8 hrs by ELISA; assay type: functional, HCT-116
Mus musculus [18] = experiment: Inhibition of HDAC in CD1 nu/nu mouse tumor xenografted with human HCT116 cells assessed as plasma drug level causing increase in H2BK5 acetylation at 67 mg/kg, po tid after 72 hrs by ELISA; assay type: functional, HCT-116
[19] = Oral bioavailability in CD-1 mouse at 10 mg/kg; assay type: ADME, organism-based; settings: in vivo
[20] = AUC (0 to 24 hrs) in CD1 nu/nu mouse xenografted with human HCT116 cells at 100 mg/kg, po qd for 3 weeks; assay type: ADME, organism-based, HCT-116; set-up: time < 24 hr, dose 100 mg/kg, route oral; settings: in vivo; outline: as §3
[21] = AUC (0 to 24 hrs) in CD1 nu/nu mouse xenografted with human HCT116 cells at 350 mg/kg, po administered biweekly for 3 weeks; assay type: ADME, organism-based, HCT-116; set-up: time < 24 hr, dose 350 mg/kg, route oral; settings: in vivo; outline: as §3
[22] = Half life in beagle dog at 0.5 mg/kg, iv; assay type: ADME, organism-based, Canis lupus familiaris; set-up: dose 0.5 mg/kg, route intravenous; settings: in vivo; outline: as §2
Rattus norvegicus = experiment: Dose normalized AUC in Sprague-Dawley rat at 4 mg/kg, po; assay type: ADME, organism-based; set-up: dose 4 mg/kg, route oral; settings: in vivo
Outline: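 Oral exposure, dose-normalized (μM·h·kg/mg), from a PK study also run with iv dosing (rat 2 mg/kg iv, 4 mg/kg po; monkey 0.5 mg/kg iv, 1 mg/kg po). Plasma clearance, Vdss, half-life and oral bioavailability also derived.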

[23] = Drug metabolism in human hepatocytes assessed as oxidation of piperidine ring; assay type: ADME, cell-based, Hepatocyte
Mus musculus [24] = experiment: Inhibition of HDAC in CD1 nu/nu mouse tumor xenografted with human HCT116 cells assessed as plasma drug level causing increase in H2BK5 acetylation at 200 mg/kg, po qd after 72 hrs by ELISA; assay type: functional, HCT-116
in vivo [25] = settings: CD1 nu/nu, mouse, po, 200 mg/kg
in vivo [26] = settings: CD1 nu/nu, mouse, po, 150 mg/kg
[27] = Cmax in CD1 nu/nu mouse xenografted with human HCT116 cells at 50 mg/kg, po qd for 3 weeks; assay type: ADME, organism-based, HCT-116; set-up: dose 50 mg/kg, route oral; settings: in vivo; outline: as §1
Mus musculus [28] = experiment: Inhibition of HDAC in CD1 nu/nu mouse tumor xenografted with human HCT116 cells assessed as plasma drug level causing increase in H2BK5 acetylation at 100 mg/kg, po bid after 72 hrs by ELISA; assay type: functional, HCT-116
[29] = Half life in rhesus monkey at 0.5 mg/kg, iv; assay type: ADME, organism-based, Macaca mulatta; set-up: dose 0.5 mg/kg, route intravenous; settings: in vivo; outline: as §2
Mus musculus [30] = experiment: Inhibition of HDAC in CD1 nu/nu mouse tumor xenografted with human HCT116 cells assessed as plasma drug level causing increase in H2BK5 acetylation at 100 mg/kg, po bid after 1 hr by ELISA; assay type: functional, HCT-116
Mus musculus [31] = experiment: Inhibition of HDAC in CD1 nu/nu mouse tumor xenografted with human HCT116 cells assessed as plasma drug level causing increase in H2BK5 acetylation at 200 mg/kg, po qd after 48 hrs by ELISA; assay type: functional, HCT-116
[32] = Volume of distribution at steady state in beagle dog at 0.5 mg/kg, iv; assay type: ADME, organism-based, Canis lupus familiaris; set-up: dose 0.5 mg/kg, route intravenous; settings: in vivo, read-out: Vdss; outline: as §2
Mus musculus [33] = experiment: Inhibition of HDAC in CD1 nu/nu mouse tumor xenografted with human HCT116 cells assessed as plasma drug level causing increase in H2BK5 acetylation at 100 mg/kg, po bid after 48 hrs by ELISA; assay type: functional, HCT-116

Nc1ccc(-c2cccs2)cc1NC(=O)c1ccc(N2CCC3(CC2)CNC(=O)O3)nc1
INH (Mus musculus [1]): 0.1 µM | concentration at 24 h (in vivo [2]): 9.4 µM | bioavailability [3]: 17% | Cmax [4]: 40.4 µM | Cmax [5]: 56.4 µM | INH (Mus musculus [6]): 9.6 µM | Cmax [7]: 16.6 µM | INH (Mus musculus [8]): 9.9 µM | fraction unbound at 2 µM [9]: 0.024 | Vd [10]: 7.8 L/kg | half-life [11]: 2 h | INH (Mus musculus [12]): 11.9 µM | AUC/dose (Mus musculus [13]): 1.1 µM·kg·h/mg | GI25 (HCT-116): 50 nM | GI75 (HCT-116): 188 nM | GI90 (HCT-116): 367 nM | Drug metabolism [14]: metabolite_notdetected | AUC at 24 h [15]: 40 µM·h | fCmin (Mus musculus [16]): 48 nM | INH (Mus musculus [17]): 8.2 µM | INH (Mus musculus [18]): 0.3 µM | bioavailability [19]: 82% | AUC at 24 h [20]: 110 µM·h | AUC at 24 h [21]: 566 µM·h | half-life [22]: 1.4 h | AUC/dose (Rattus norvegicus): 3 µM·kg·h/mg | Drug metabolism [23]: metabolite_notdetected | INH (Mus musculus [24]): 0.3 µM | concentration at 24 h (in vivo [25]): 5 µM | concentration at 24 h (in vivo [26]): 3.3 µM | Cmax [27]: 3.5 µM | INH (Mus musculus [28]): 0.2 µM | half-life [29]: 7.1 h | INH (Mus musculus [30]): 14.3 µM | INH (Mus musculus [31]): 0.2 µM | Vd [32]: 2.2 L/kg | INH (Mus musculus [33]): 0.3 µM
